Active and inactive are the calls of the source. The calls are words filed in the database; no cut-off is given here.
Experiments:
HOP-62 = assay: Cytotoxicity against human HOP62 cells; type: functional
How it was run: (§1)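 NCI 60-cell-line screen (eight solid-tumour subpanels plus leukemia). A one-dose pass at 10−5 M came first. Selected compounds were then run at five concentrations from 10−8 to 10−4 M. GI50 is the concentration giving 50% growth inhibition.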

HCT-116 = assay: Cytotoxicity against human HCT116 cells; type: functional; how it was run: as §1
SF-539 = assay: Cytotoxicity against human SF539 cells; type: functional; how it was run: as §1
UACC-62 = assay: Cytotoxicity against human UACC62 cells; type: functional; how it was run: as §1
OVCAR-3 = assay: Cytotoxicity against human OVCAR-3 cells; type: functional; how it was run: as §1
SN12C = assay: Cytotoxicity against human SN12C cells; type: functional; how it was run: as §1
DU-145 = assay: Cytotoxicity against human DU145 cells; type: functional; how it was run: as §1
MCF7 = assay: Cytotoxicity against human MCF7 cells; type: functional; how it was run: as §1
[1] = target: T1, DNA topoisomerase 1 (Homo sapiens) (UniProt P11387); assay: Inhibition of human recombinant Top1-mediated DNA cleavage at 0.1 to 100 uM after 20 mins relative to camptothecin; set-up: scale not given: the % may be the effect or the level left
T1 sequence (whole entry): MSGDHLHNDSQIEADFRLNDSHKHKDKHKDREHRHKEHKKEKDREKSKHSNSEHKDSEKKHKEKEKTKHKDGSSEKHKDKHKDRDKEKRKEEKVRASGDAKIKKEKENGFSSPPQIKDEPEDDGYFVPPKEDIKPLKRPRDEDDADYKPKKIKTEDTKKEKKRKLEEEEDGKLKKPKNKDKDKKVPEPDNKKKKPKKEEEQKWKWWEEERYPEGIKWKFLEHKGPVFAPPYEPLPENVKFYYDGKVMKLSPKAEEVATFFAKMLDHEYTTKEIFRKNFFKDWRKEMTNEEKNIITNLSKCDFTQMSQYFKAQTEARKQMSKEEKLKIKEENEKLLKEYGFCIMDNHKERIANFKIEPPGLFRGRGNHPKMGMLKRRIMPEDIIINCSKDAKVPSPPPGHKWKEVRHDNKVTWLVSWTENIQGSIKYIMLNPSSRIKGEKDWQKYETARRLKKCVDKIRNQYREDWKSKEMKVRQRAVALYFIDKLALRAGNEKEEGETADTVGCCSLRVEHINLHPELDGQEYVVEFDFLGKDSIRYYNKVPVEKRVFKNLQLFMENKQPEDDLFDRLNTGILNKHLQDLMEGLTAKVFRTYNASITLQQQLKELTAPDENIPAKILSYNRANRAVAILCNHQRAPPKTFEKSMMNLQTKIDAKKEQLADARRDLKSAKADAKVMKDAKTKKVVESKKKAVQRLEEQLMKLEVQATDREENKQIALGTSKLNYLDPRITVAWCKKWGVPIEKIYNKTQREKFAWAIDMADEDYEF
How it was run: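 Human recombinant Top1 purified from baculovirus. Substrate is a 117-bp oligonucleotide, about 2 nM, 3′-end labelled with 32P-dGTP by Klenow fill-in. Stopped with 0.5% SDS, run on 20% denaturing PAGE and phosphorimaged. Cleavage graded 0 to +++ against 1 μM camptothecin.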

Structure (SMILES)	GI50 (HOP-62) [nM]	GI50 (HCT-116) [nM]	GI50 (SF-539) [nM]	GI50 (UACC-62) [nM]	GI50 (OVCAR-3) [nM]	GI50 (SN12C) [nM]	GI50 (DU-145) [nM]	GI50 (MCF7) [nM]	Activity [1]
NCCCc1c2c(nc3cc4c(cc13)OCCO4)-c1cc3ccccc3c(=O)n1C2	2140	1950	1860	1620	1950	1860	1820	1050	75%
COc1cc2nc3c(c(CNCCCn4ccnc4)c2cc1OC)Cn1c-3cc2ccccc2c1=O									inactive
O=c1c2ccccc2cc2n1Cc1c-2nc2cc3c(cc2c1CN1CCOCC1)OCCO3	3800	1330	810	990	1700	2570	930	300	75%
CN(C)Cc1c2c(nc3cc4c(cc13)OCO4)-c1cc3ccccc3c(=O)n1C2									50%
O=c1c2ccccc2cc2n1Cc1c-2nc2cc3c(cc2c1CNCCCn1ccnc1)OCO3	5010	1320	2140	3390	4260	5890	2570	480	50%
COc1cc2nc3c(c(CN4CCN(C)CC4)c2cc1OC)Cn1c-3cc2ccccc2c1=O									inactive
COc1cc2c3c(n(CCCN4CCOCC4)c(=O)c2cc1OC)-c1cc2c(cc1C3=O)OCO2 [INDOTECAN]			40	30				370	Active
O=c1c2ccccc2cc2n1Cc1c-2nc2cc3c(cc2c1CCCCl)OCCO3									inactive
O=c1c2ccccc2cc2n1Cc1c-2nc2ccc(Cl)cc2c1CNCCO	7240	2140	4360	2040	6460	10200		230	50%
O=c1c2ccccc2cc2n1Cc1c-2nc2cccc(Cl)c2c1CN1CC[C@H](O)C1	1660	1550	1950	3090	2630	3710	3980	370	20%
COc1cc2nc3c(c(CCl)c2cc1OC)Cn1c-3cc2ccccc2c1=O									inactive
O=c1c2ccccc2cc2n1Cc1c-2nc2cc3c(cc2c1CNCCO)OCCO3	5690	2630	4260	1160	1950	5750	2040	440	50%
O=c1c2ccccc2cc2n1Cc1c-2nc2cc3c(cc2c1CCCN1CCOCC1)OCCO3	540	1420	1150	1150	1840	1130	760	60	50%
O=c1c2ccccc2cc2n1Cc1c-2nc2cccc(Cl)c2c1CNCCCn1ccnc1	2510	1580	1900	7240	4900	6030	1020	550	75%
Cc1cc2c(CNCCCn3ccnc3)c3c(nc2cc1F)-c1cc2ccccc2c(=O)n1C3	36700	3050	1100	> 100000	4680	1800	6240	2210	inactive
CN1CCN(Cc2c3c(nc4ccc(Cl)cc24)-c2cc4ccccc4c(=O)n2C3)CC1	2290	150	1580	1410	1510	1780	2750	3310	20%
Cc1cc2c(CN)c3c(nc2cc1F)-c1cc2ccccc2c(=O)n1C3									20%
O=c1c2ccccc2cc2n1Cc1c-2nc2cc3c(cc2c1CN1CC[C@H](O)C1)OCCO3	1010	820	490	460	1840	940	1020	270	50%
CN1CCN(Cc2c3c(nc4cc(Cl)ccc24)-c2cc4ccccc4c(=O)n2C3)CC1	18100	13500	15100	17000	15100	19000	23400	10900	20%
CN1CCN(Cc2c3c(nc4cc5c(cc24)OCO5)-c2cc4ccccc4c(=O)n2C3)CC1	17000	1450	11700	1620	16200	2340	51300	380	50%
CN1CCN(Cc2c3c(nc4cccc(Cl)c24)-c2cc4ccccc4c(=O)n2C3)CC1	1860	1410	1510	15500	4170	13800	9770	1000	inactive
Cc1cc2c(CN3CCN(C)CC3)c3c(nc2cc1F)-c1cc2ccccc2c(=O)n1C3	20100	1800	6460	16200	14600	16000	2630	1800	50%
COc1cc2c3c(n(CCCn4ccnc4)c(=O)c2cc1OC)-c1cc2c(cc1C3=O)OCO2 [INDIMITECAN]	< 10	< 10	37	< 10	85	< 10	< 10	10	Active
O=c1c2ccccc2cc2n1Cc1c-2nc2ccc(Cl)cc2c1Cn1ccnc1	460	400	390	310	690	1540	480	190	20%
O=c1c2ccccc2cc2n1Cc1c-2nc2cc3c(cc2c1CN1CC[C@H](O)C1)OCO3	480	850	600	350	> 100000	790		70	50%
O=c1c2ccccc2cc2n1Cc1c-2nc2cc3c(cc2c1Cn1ccnc1)OCCO3	19500	> 100000	4370	21400	18600	81300	> 100000	300	75%
O=c1c2ccccc2cc2n1Cc1c-2nc2cc3c(cc2c1CCCNCCO)OCCO3	1010	820	490	460	1840	940	1020	270	0%
O=c1c2ccccc2cc2n1Cc1c-2nc2ccc(Cl)cc2c1CN1CC[C@H](O)C1	1050	1100	1260	740	1860		1660	370	20%
COc1cc2nc3c(c(Cn4ccnc4)c2cc1OC)Cn1c-3cc2ccccc2c1=O									inactive
